PP5 primary: inhibitors of human protein phosphatase 5 (PP5); inhibition, % at 6.7 µM; purified PP5c, OMFP substrate fluorescence; 320,000 compounds, 0.18% hits;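 active = inhibition above the campaign's mean inhibition across all tested compounds plus 3 SD, cut at about 9.5% in these data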
Target sequence (P53041 whole entry, looked up): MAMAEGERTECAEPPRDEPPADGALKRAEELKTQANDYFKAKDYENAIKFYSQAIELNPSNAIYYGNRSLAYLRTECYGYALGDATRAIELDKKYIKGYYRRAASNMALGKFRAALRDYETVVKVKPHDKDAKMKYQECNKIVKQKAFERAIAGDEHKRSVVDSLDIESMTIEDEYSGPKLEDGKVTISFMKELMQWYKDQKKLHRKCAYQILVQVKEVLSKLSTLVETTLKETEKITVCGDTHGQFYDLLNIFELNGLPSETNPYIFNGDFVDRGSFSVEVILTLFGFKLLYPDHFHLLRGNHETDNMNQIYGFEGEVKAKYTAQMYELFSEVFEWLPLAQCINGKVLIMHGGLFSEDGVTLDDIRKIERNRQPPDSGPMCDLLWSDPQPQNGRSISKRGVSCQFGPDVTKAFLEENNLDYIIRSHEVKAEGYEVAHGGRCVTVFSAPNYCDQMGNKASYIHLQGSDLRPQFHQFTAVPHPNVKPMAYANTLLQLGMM
EBNA-1 inh: blocks EBNA-1 binding to DNA; inhibition, % at 14.8 µM; 300,000 compounds, 0.34% hits; EBNA-1 DNA binding, fluorescence polarization; in the data active = inhibition above about 28%
ZTA DNA inh: ZTA (EBV) inhibition in EBNA-1 counter-screen. P03206. ZTA-DNA binding, fluorescence polarization. inhibition, % at 11 µM. 320,000 compounds, 0.15% hits; in the data active = inhibition above about 33%
PP1 inh: blocks human PP1-alpha phosphatase, a PP5 counter-screen | inhibition, % at 6.7 µM | AID 2235 | 320,000 compounds, 0.9% hits | purified PP1alpha, OMFP fluorescence | P62136;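 active = inhibition above the mean inhibition of all tested compounds plus 3 SD, computed separately for each screening campaign, cut at about 15% in these data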
core dimer inh: HCV core protein dimerization inhibition | TR-FRET GST/Flag-core106 dimerization, 1536-well | inhibition, % at 5 µM | 300,000 compounds, 0.33% hits | AID 1899;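 active = inhibition above the mean of all tested compounds plus 3 SD, set per screening campaign, cut at about 45% in these data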
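assay system = GST-tagged and Flag-tagged HCV core protein residues 1-106 | controls = unlabelled core106 and no-GST-core106 wells | incubation = compound-protein-antibody incubation 4 h at 22.5 °C | probe or stimulus = Eu donor and XL665 acceptor anti-tag antibodies | read-out = % inhibition based on acceptor/donor emission ratio | signal = TR-FRET 671 and 617 nm emission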
EBNA-1 inh conf: EBNA-1 (EBV) inhibition, confirmation; 830 compounds, 35% hits; inhibition, % at 14.8 µM; Recombinant EBNA-1 DBD, Cy5-DNA fluorescence polarization; AID 2292; shares compounds with EBNA-1 inh;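 active = mean inhibition across replicates above a set limit taken from the earlier primary screen, cut at about 28% in these data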
ZTA counter trip: ZTA (EBV) inhibition, triplicate counter-screen | shares compounds with EBNA-1 inh | Zta-ZRE DNA binding, Cy5 fluorescence polarization | inhibition, % at 11.1 µM | 830 tested, under 10 active | AID 2328;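 active = mean inhibition over triplicates above a set limit taken from the primary EBNA-1 screen, cut at about 37% in these data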;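 also: purified full length Zta protein with Cy5 labeled ZRE DNA probe; inhibitors lower polarization by freeing the labeled DNA probe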
A number is an active result; i = inactive; nt = no result shown; ! = repeats disagree. This is a sample that favours compounds with a hit; in the whole collection about 1.7% have one here.

SMILES | PP5 primary | EBNA-1 inh | ZTA DNA inh | PP1 inh | core dimer inh | EBNA-1 inh conf | ZTA counter trip
CCOc1ccc(Nc2nnc(SCc3nc4ccccc4c(=O)[nH]3)s2)cc1 | i | 38 | i | i | i | 52 | i
Cc1sc2nc(SCC(=O)NCc3ccco3)n(CCc3ccccc3)c(=O)c2c1C | i | 30 | i | i | i | i | i
O=C(NCC(F)(F)F)Nc1cccnc1 | i | 80 | i | i | i | i | i
CC(=O)Nc1ccc(NC(=O)c2ccc(COc3ccc4c(C)cc(=O)oc4c3)cc2)cc1 | i | i | i | i | i | nt | nt
O=C(NCCc1ccccc1)c1ccc([N+](=O)[O-])cc1 | i | i | i | i | i | nt | nt
CCOC(=O)C1=C(C)Nc2nc(SCC)nn2C1c1ccc(OC)cc1 (stereo not given) | i | 33 | i | i | i | i | i
CCOC(=O)N1CCN(C(=O)Cc2ccccc2OC)CC1 | i | i | i | i | i | nt | nt
CC(=O)N1c2ccc(S(=O)(=O)N3CCCC3)cc2CC1C(=O)Nc1cc(C)cc(C)c1 (stereo not given) | i | i | i | i | i | nt | nt
Cc1ccc(Cl)cc1N1CCN(C(=O)c2noc(C(C)C)c2[N+](=O)[O-])CC1 | i | i | i | i | i | nt | nt
Cc1cc(C(=O)CN2C(=O)NC3(CCCc4sccc43)C2=O)c(C)n1-c1ccc(Cl)cc1 (stereo not given) | i | 34 | i | i | i | i | i
CCCCNC(=O)CSc1nc(Cc2ccccc2)nc2ccccc12 | i | i | i | i | i | nt | nt
Cc1cc(S(=O)(=O)NCC(c2ccc3c(c2)OCO3)N2CCOCC2)ccc1F (stereo not given) | i | i | i | i | i | nt | nt
C=CCn1c(SCC(=O)NC(=O)NCc2ccco2)nc2sc(CC)cc2c1=O | i | 28 | i | i | i | i | i
CCC(NS(=O)(=O)c1ccc(C)cc1)C(=O)N1CCOCCOCCOCCOCC1 (stereo not given) | i | i | i | i | i | nt | nt
CCOCCCNC(=O)c1ccc2c(=O)n(Cc3ccc4c(c3)OCO4)c(=S)[nH]c2c1 | i | i | i | i | i | nt | nt
CC1=Nc2ccc(C)cc2/C1=C/c1c(N)n2oc(C)cc2nc1=O | i | 28! | i | i | i | 33 | i
Cc1cc(/C=C2\SC(=S)N(C)C2=O)c(C)n1-c1ccccc1O | i | 35 | i | i | i | 43 | i
COc1ccc2nc(NC(=O)CSc3nnc(C)s3)sc2c1 | i | 29 | i | i | i | i | i
NS(=O)(=O)c1ccc(CCNC(=O)C2CCC(CNS(=O)(=O)c3ccc(Br)s3)CC2)cc1 (stereo not given) | i | 59 | i | i | i | i | i
Cc1ccc(N(Cc2ccc(C(=O)NC3CCCCC3)cc2)S(C)(=O)=O)cc1C | i | 31 | i | i | i | 34 | i
CCOc1ccc(C(=O)Nc2ccc(S(=O)(=O)N3C[C@@H]4C[C@@H](C3)c3cccc(=O)n3C4)cc2)cc1 | i | nt | i | i | nt | nt | nt
COC(=O)C1=C(C)NC2=C(C(=O)c3ccccc32)C1c1cccc(OC)c1 (stereo not given) | i | 28 | i | i | i | 38 | i
CC1CCC(NC(=O)CN2CCCN(Cc3ccc(F)cc3Cl)C2=O)CC1 (stereo not given) | i | i | i | i | i | nt | nt
O=C(c1ccc(CN2CCc3ccccc3C2)cc1)N1CCc2ccccc2C1 | i | 38 | i | i | i | i | i
O=C(/C=C/c1ccco1)NC(=S)Nc1ccccc1 | i | i | i | i | i | nt | nt
SMILES | PP5 primary | EBNA-1 inh | ZTA DNA inh | PP1 inh | core dimer inh | EBNA-1 inh conf | ZTA counter trip
COC(=O)C1=C(N)N(c2ccccc2C(F)(F)F)C2=C(C(=O)CCC2)C1c1ccc2c(c1)OCO2 (stereo not given) | i | 31 | i | i | i | i | i
CCOC(=O)c1ccc(CNC(=O)CSc2nc(NC(=O)c3ccccc3)c3c(C)c(C)oc3n2)cc1 | i | 40 | i | i | i | i | i
O=S1(=O)CCOCCCN1Cc1ccccc1 | i | i | i | i | i | nt | nt
CCC(=O)N1CCc2cc(S(=O)(=O)CCC(=O)N3CCN(c4ccc(C(C)=O)cc4)CC3)ccc21 | i | i | i | i | i | nt | nt
COc1cccc(NC(=O)CN(C)C(=O)CSc2ccc3c(c2)OCCO3)c1 | i | nt | i | i | nt | nt | nt
CC1CCCC(C)N1S(=O)(=O)c1ccc(NC(=O)CCn2cnc3ccccc3c2=O)cc1 (stereo not given) | i | 48 | i | i | i | 52 | i

Screens: PubChem BioAssay, The Scripps Research Institute Molecular Screening Center
